The list is not random: actives were taken first. Their share in the collection is about 7.4%.
M1 agonist – agonists of M1 muscarinic receptor. CHO-M1 cells, Fluo-4 calcium fluorescence, agonist mode; stronger effect = higher value. B-score at 10 µM. actives 3% (n = 64,000). AID 626;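 active means fluorescence rise, raw or as B-score row- and column-corrected plate score, outside the 99.7% band of its plate's samples, either direction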
M1 antagonist – antagonists of rat M1 muscarinic receptor | P08482 | AID 628 | B-score at 10 µM | actives 3.4% (n = 64,000) | CHO-M1 cells, Fluo-4 calcium, ACh EC80 antagonist mode; stronger effect = lower value;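 active means calcium fluorescence response, raw or row-and-column corrected B-score, differing from the plate sample mean either way at a set confidence level, mostly lower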
Jurkat viability – reduces viability or proliferation of Jurkat cells; Jurkat E6.1 viability, ATP luminescence, 48 h; inhibition, % at 4 µM; actives 1.2% (n = 56,000);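 active means inhibition above the mean inhibition of all tested compounds plus 3 SD, cut at about 28% in these data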
S1P1 ag-PAM – S1P1 (human) agonism or agonism potentiation | P21453 | S1P1 CRE-bla cells, forskolin, beta-lactamase FRET, potentiator mode; S1P1 agonist co-added at EC20, 2 nM; 100% = saturating reference agonist, 0% = basal | activation, % at 9.5 µM | actives 0.57% (n = 56,000) | AID 449;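 active means activation above a cutoff set at the mean activation of all tested compounds plus 3 SD, cut at about 54% in these data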;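 further: forskolin at 4 µM as EC80 and the EC20 agonist is SEW2871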
S1P3 ag – activates the human S1P3 receptor; activation, % at 4.5 µM; actives 0.1% (n = 60,000); AID 373; Q99500; S1P3 NFAT-BLA reporter cells, agonism, FRET ratio; relative to 1 µM S1P, basal subtracted;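 active means activation above the screen-wide mean plus 3 SD, cut at about 4.5% in these data, passing the limit was not always enough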
Target sequence (Q99500 whole entry, looked up): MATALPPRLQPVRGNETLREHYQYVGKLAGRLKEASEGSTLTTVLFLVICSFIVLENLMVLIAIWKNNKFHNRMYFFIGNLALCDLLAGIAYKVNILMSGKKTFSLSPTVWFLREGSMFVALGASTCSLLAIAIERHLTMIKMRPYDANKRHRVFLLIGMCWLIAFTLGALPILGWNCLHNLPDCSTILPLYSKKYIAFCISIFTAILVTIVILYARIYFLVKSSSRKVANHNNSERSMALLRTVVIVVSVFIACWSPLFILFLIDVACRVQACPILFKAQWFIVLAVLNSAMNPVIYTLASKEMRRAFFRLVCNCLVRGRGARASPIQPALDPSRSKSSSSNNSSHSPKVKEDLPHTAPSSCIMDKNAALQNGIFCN
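Assay system: stable CHO line with human S1P3, Gα16, NFAT-BLA reporter; Detection: FRET β-lactamase substrate fluorescence, excitation 405 nm, 460/535 nm emission ratio, background-subtracted; Read-out: percent activation versus median 1 µM S1P response, basal-subtracted, per plate; Incubation: cells plated overnight, compound 4 h 37 °C, substrate 2 h RT.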
JNK3 inh – inhibitors of human JNK3 kinase; purified JNK3 kinase activity, HTS; actives 0.61% (n = 60,000); P53779; inhibition, % at 8 µM; in the data active means inhibition above about 17%
M1 antag confirm – M1 muscarinic receptor (rat) antagonism, confirmed; shares compounds with M1 antagonist; CHO-M1 cells, Fluo-4 calcium, ACh EC80 antagonism; stronger effect = lower value; calcium response (max-min fluorescence) at 10 µM; actives 43% (n = 1,700);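 active means calcium response below the same-plate mean of wells given acetylcholine alone at its 80%-effect dose, minus 3 SD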
mGluR4 antag – selectivity test for M1 antagonists: human mGluR4 receptor; CHO-mGluR4 calcium flux, Fluo-4 fluorescence, glutamate EC80; stronger effect = lower value; actives 0.9% (n = 1,700); fluorescence response (max-min) at 10 µM; shares compounds with M1 antagonist;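 active means fluorescence response below the plate's average for near-maximal glutamate wells, less 3 SD of those wells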;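 further: raw unnormalized fluorescence span taken in the window right after glutamate addition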
Each line names hits and unclear results; the compound was inactive in the other large screens (follow-up assays come after a bar, where shown).

COC(=O)c1sc(NC(=O)c2cnccn2)c(C(=O)OC)c1C	none
COCCn1c(SCC(=O)N2CCc3ccccc32)nc2c(c1=O)SC(C)C2 (stereo not drawn)	none
COc1ccc(CNC(=O)C(C#N)c2nc3ccccc3nc2N2CCN(C)CC2)cc1 (stereo not drawn)	none
CCCn1c(N)c(C(=O)CSc2nnc(-c3ccco3)n2Cc2ccccc2)c(=O)[nH]c1=O	none
CC(CN1CCCCC1)OC(=O)c1cc2ccccc2o1 (stereo not drawn)	M1 antagonist -4.7 | M1 antag confirm 296 | mGluR4 antag inactive
COc1cc2c(cc1OC)C(C(=O)N1CCN(c3ccccn3)CC1)C(c1cccs1)N(C)C2=O (stereo not drawn)	M1 antagonist -2.08 | M1 antag confirm inactive | mGluR4 antag inactive
CCCCN(CC)CCNC(=O)c1cc2c(=O)n(C)c3ccccc3c2n1C	M1 antagonist -4.25 | M1 antag confirm 412 | mGluR4 antag inactive
COC(=O)c1ccc(CSc2nc(-c3ccc(OC)cc3)nc3c2c(=O)n(C)c(=O)n3C)o1	none
CCCNC(=O)CC(NS(=O)(=O)c1ccc(Cl)cc1)c1ccco1 (stereo not drawn)	none
COc1ccc(NC(=O)C2CCCCN2CC(=O)OCc2ccccc2)cc1OC (stereo not drawn)	M1 antagonist -2.7 | M1 antag confirm inactive | mGluR4 antag inactive
Cc1ccc(CN2C3=NCCCN3c3ccccc32)cc1	M1 antagonist -2.8 | M1 antag confirm inactive | mGluR4 antag inactive
CN(C)/C=C1\C(=O)c2ccc(N(C)C)nc2CC1c1ccccc1 (stereo not drawn)	none
O=C(Nc1ccc2nc(-c3ccc(Br)o3)[nH]c2c1)c1cccs1	none
O=C(CN(C1CCCCC1)S(=O)(=O)c1ccc(Cl)cc1)NCCCO	none
CCCCC(=O)NC1(C(F)(F)F)C(=O)Nc2c1c(=O)[nH]c(=O)n2Cc1ccco1 (stereo not drawn)	M1 antagonist -4.72 | M1 antag confirm inactive | mGluR4 antag inactive
N#CC1=C2SCN(c3ccccc3)CN2C(=O)CC1c1cccs1 (stereo not drawn)	M1 antagonist -3.6 | M1 antag confirm inactive | mGluR4 antag inactive
CCn1c(=N)n(CC(=O)c2ccco2)c2ccccc21	M1 antagonist -4.02 | M1 antag confirm inactive | mGluR4 antag inactive
O=C(NCc1ccncc1)c1cccc(Cn2cc(Br)cn2)c1	M1 antagonist -10 | M1 antag confirm 87.8 | mGluR4 antag inactive
CCCc1cn(S(=O)(=O)c2ccc(OC)cc2OC)nc1N	none (no result: S1P1 ag-PAM)
O=C(CSCc1cnn(-c2ccccc2)c1-n1cccc1)NCCN1CCOCC1	M1 antagonist -2.73 (no result: Jurkat viability, S1P1 ag-PAM, S1P3 ag, JNK3 inh) | M1 antag confirm 520 | mGluR4 antag inactive
CCCCn1nnnc1NCc1ccc(N2CCCC2)cc1	M1 antagonist -3.7 | M1 antag confirm inactive | mGluR4 antag inactive
CCSc1nnc(NC(=O)Cc2ccc(OC)c(S(=O)(=O)N3CCOCC3)c2)s1	none
CCCN(CCC)CCCNC(=O)c1cc2c(=O)n(C)c3ccccc3c2n1C	M1 antagonist -4.38 | M1 antag confirm 441 | mGluR4 antag inactive
Cc1nc2ccccc2c(=O)n1/N=C/c1ccncc1	none
COc1ccc(N(CC(=O)O)S(=O)(=O)c2ccc(OC)c(OC)c2)cc1	none (no result: Jurkat viability, S1P1 ag-PAM, S1P3 ag, JNK3 inh)
CCCC(=O)NCCCc1nc2ccccc2n1C(C)C	none
Cc1noc(C)c1S(=O)(=O)N1CCC(C(=O)NCCN2CCC(C)CC2)CC1	M1 antagonist -4.3 (no result: Jurkat viability, S1P1 ag-PAM, S1P3 ag, JNK3 inh) | M1 antag confirm inactive | mGluR4 antag inactive
Cc1ncoc1C(=O)Nc1nccs1	none (no result: Jurkat viability, S1P1 ag-PAM, S1P3 ag, JNK3 inh)
COC(=O)C(C#N)c1nc2ccccc2nc1N1CCCC1 (stereo not drawn)	none
CN1CCCC(OC(=O)c2cc(Br)ccc2Cl)C1 (stereo not drawn)	M1 antagonist -6.6 | M1 antag confirm 412 | mGluR4 antag inactive
Cn1c(C(=O)NCCCN2CCCCCC2)cc2c(=O)n(C)c3ccccc3c21	M1 antagonist -3.16 | M1 antag confirm 511 | mGluR4 antag inactive
Cc1nnc(N(Cc2ccco2)C(=O)c2cccc(C#N)c2)s1	none (no result: Jurkat viability, S1P1 ag-PAM, S1P3 ag, JNK3 inh)
Cc1nc2ccccc2c2oc(C(=O)NCCN3CCCCC3C)cc12 (stereo not drawn)	M1 antagonist -3.4 | M1 antag confirm 354 | mGluR4 antag inactive
c1ccc(-n2ncc3c2ncn2nnnc32)cc1	none
Cc1ccc2nc(-c3ccc4c(c3)OCCO4)cc(C(=O)O)c2c1	none
O/N=C1\CCCc2oc3c(c21)CCCC3	none (no result: Jurkat viability, S1P1 ag-PAM, S1P3 ag, JNK3 inh)
COc1ccccc1CNc1ccc(N2CCCCC2)cc1	M1 antagonist -4.4 | M1 antag confirm 318 | mGluR4 antag inactive
CCOC(=O)c1ccccc1NC1c2ccccc2C(=O)N1C1CCN(C(=O)OCC)CC1 (stereo not drawn)	M1 antagonist -1.6 | M1 antag confirm 384 | mGluR4 antag inactive
CC1=C(C#N)C2C(/C1=N/O)C2(C)C (stereo not drawn)	none
CCOC(=O)Nc1ccc2c(c1)N(C(=O)CN(CC)CC)c1ccccc1C=C2	M1 antagonist -5.89 | M1 antag confirm 28.2 | mGluR4 antag inactive
Nc1nnnn1/N=C/C=C/c1ccccc1	none
O=C(c1ccc(=O)oc1)N1CCN(C(c2ccccc2)c2ccccc2)CC1	M1 antagonist -2.68 (no result: Jurkat viability) | M1 antag confirm 319 | mGluR4 antag inactive
CCCCOc1ccc(NC2=NC3(CCCC3)N=C(N)N2)cc1	M1 antagonist -3 (no result: S1P1 ag-PAM) | M1 antag confirm 477 | mGluR4 antag inactive
N#CCSc1nc2c(cc1C#N)CCCCCC2	M1 antagonist -5.3 (no result: Jurkat viability) | M1 antag confirm 205 | mGluR4 antag inactive
c1coc(CNc2ncnc3nc[nH]c23)c1	none
Cc1ccc(NC(=O)NC2CCCCC2)cc1Cl	M1 antagonist -1.15 (no result: S1P1 ag-PAM) | M1 antag confirm inactive | mGluR4 antag inactive
CCOC(=O)N1CCC(NC(=O)C2CCN(S(=O)(=O)c3c(C)noc3C)CC2)CC1	none (no result: Jurkat viability, S1P1 ag-PAM, S1P3 ag, JNK3 inh)
COCCn1cc(C(=O)N2CCC(C)CC2)c2c3ccccc3n(C)c2c1=O	none
Cc1cc(C(=O)Nc2sc3c(c2C#N)CCCCC3)cs1	none
Cc1cccc(N(CC(=O)NCc2ccc3c(c2)OCO3)C(=O)CCC(=O)Nc2ccccn2)c1	none
CC(C)CC(=O)N1CCN(S(C)(=O)=O)CC1	M1 antagonist -3.62 | M1 antag confirm inactive | mGluR4 antag inactive
O=C(O)Cn1nc(-c2ccc(F)cc2)oc1=O	none
CC(C)(C)c1ccccc1NC(=O)c1ccco1	none

Screens deposited in PubChem by several laboratories.
